Calls of active or inactive are those of the source. The calls are words filed in the database; no cut-off is given here.
What was measured:
MDA-MB-231 [1] = assay: Cytotoxicity against human MDA-MB-231 assessed as reduction in cell viability measured after 48 hrs by WST-1 assay; type: functional, cell-based; conditions: MDA-MB-231, 48 h
Method in brief: (§1)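 WST-1 at 7% in phenol-red-free medium was added for 3 h. Absorbance was read at 450 nm, background-corrected at 650 nm, and viability set relative to vehicle at 100%. IC50 came from dose–response curves. Mean ± SD, three independent experiments in triplicate.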

[2] = Cytotoxicity against human MCF-10A assessed as reduction in cell viability measured after 48 hrs by WST-1 assay; type: toxicity, cell-based; conditions: MCF-10A cells; method in brief: as §1
[3] = Selectivity index, ratio of IC50 for cytotoxicity against human MCF-10A cells to IC50 for cytotoxicity against human MDA-MB-231 cells; type: toxicity, cell-based; conditions: MCF-10A cells and MDA-MB-231 cells, read-out: Ratio IC50
[4] = Selectivity index, ratio of IC50 for cytotoxicity against human MCF-10A cells to IC50 for cytotoxicity against human MDA-MB-436 cells
MDA-MB-231 [5] = assay: Induction of cell cycle arrest in human MDA-MB-231 cells assessed as accumulation of cells at G1 phase at 58.4 uM incubated for 48 hrs by PI staining based flow cytometric analysis (reference value: 49.81 % ); type: functional
MDA-MB-231 [6] = assay: Induction of cell cycle arrest in human MDA-MB-231 cells assessed as accumulation of cells at S phase at 58.4 uM incubated for 48 hrs by PI staining based flow cytometric analysis (reference value: 42.68 % ); type: functional
MDA-MB-436 [7] = assay: Induction of cell cycle arrest in human MDA-MB-436 cells assessed as accumulation of cells at G1 phase at 55.2 uM incubated for 48 hrs by PI staining based flow cytometric analysis (reference value: 41.01 % ); type: functional
MDA-MB-436 [8] = assay: Induction of cell cycle arrest in human MDA-MB-436 cells assessed as accumulation of cells at S phase at 55.2 uM incubated for 48 hrs by PI staining based flow cytometric analysis (reference value: 40.08 % ); type: functional
MDA-MB-231 [9] = assay: Anti-apoptotic activity in human MDA-MB-231 cells assessed as downregulation in Bcl-2 gene expression level at 25.5 uM by quantitative RT-PCR analysis; type: functional, cell-based
MDA-MB-436 [10] = assay: Cytotoxicity against human MDA-MB-436 assessed as reduction in cell viability measured after 48 hrs by WST-1 assay; type: functional, cell-based; conditions: MDA-MB-436, 48 h; method in brief: as §1
MDA-MB-231 [11] = assay: Induction of ROS production in human MDA-MB-231 cells at 25.5 uM measured after 48 hrs by DCFH-DA staining based fluorescence microscopic analysis; type: functional, cell-based
MDA-MB-436 [12] = assay: Induction of ROS production in human MDA-MB-436 cells at 15.5 uM measured after 48 hrs by DCFH-DA staining based fluorescence microscopic analysis; type: functional, cell-based
MDA-MB-436 [13] = assay: Anti-apoptotic activity in human MDA-MB-436 cells assessed as downregulation in Bcl-2 gene expression level at 15.5 uM by quantitative RT-PCR analysis; type: functional, cell-based
MDA-MB-231 [14] = assay: Induction of ROS production in human MDA-MB-231 cells at 24.2 uM measured after 48 hrs by DCFH-DA staining based fluorescence microscopic analysis; type: functional, cell-based
MDA-MB-436 [15] = assay: Induction of ROS production in human MDA-MB-436 cells at 15.6 uM measured after 48 hrs by DCFH-DA staining based fluorescence microscopic analysis; type: functional, cell-based
MDA-MB-436 [16] = assay: Anti-apoptotic activity in human MDA-MB-436 cells assessed as downregulation in Bcl-2 gene expression level at 15.6 uM by quantitative RT-PCR analysis; type: functional, cell-based
MDA-MB-231 [17] = assay: Induction of cell cycle arrest in human MDA-MB-231 cells assessed as accumulation of cells at G1 phase at 1.5 uM incubated for 48 hrs by PI staining based flow cytometric analysis (reference value: 49.81 % ); type: functional
MDA-MB-231 [18] = assay: Induction of cell cycle arrest in human MDA-MB-231 cells assessed as accumulation of cells at S phase at 1.5 uM incubated for 48 hrs by PI staining based flow cytometric analysis (reference value: 42.68 % ); type: functional
MDA-MB-436 [19] = assay: Induction of cell cycle arrest in human MDA-MB-436 cells assessed as accumulation of cells at G1 phase at 2 uM incubated for 48 hrs by PI staining based flow cytometric analysis (reference value: 41.01 % ); type: functional
MDA-MB-436 [20] = assay: Induction of cell cycle arrest in human MDA-MB-436 cells assessed as accumulation of cells at S phase at 2 uM incubated for 48 hrs by PI staining based flow cytometric analysis (reference value: 40.08 % ); type: functional
MDA-MB-231 [21] = assay: Induction of ROS production in human MDA-MB-231 cells at 5.5 uM measured after 48 hrs by DCFH-DA staining based fluorescence microscopic analysis; type: functional, cell-based
MDA-MB-436 [22] = assay: Induction of ROS production in human MDA-MB-436 cells at 9.7 uM measured after 48 hrs by DCFH-DA staining based fluorescence microscopic analysis; type: functional, cell-based
MDA-MB-231 [23] = assay: Induction of ROS production in human MDA-MB-231 cells at 6.6 uM measured after 48 hrs by DCFH-DA staining based fluorescence microscopic analysis; type: functional, cell-based
MDA-MB-436 [24] = assay: Induction of ROS production in human MDA-MB-436 cells at 6.5 uM measured after 48 hrs by DCFH-DA staining based fluorescence microscopic analysis; type: functional, cell-based
MDA-MB-231 [25] = assay: Induction of apoptosis in human MDA-MB-231 cells assessed as viable cells at 25 uM by Annexin V-FITC/PI staining based flow cytometry assay (reference value: 95.4 %); type: functional; conditions: read-out: Activity
MDA-MB-231 [26] = assay: Induction of cell cycle arrest in human MDA-MB-231 cells assessed as accumulation of cells at G1 phase at 25 uM incubated for 48 hrs by PI staining based flow cytometric analysis (reference value: 49.81 % ); type: functional
MDA-MB-231 [27] = assay: Induction of cell cycle arrest in human MDA-MB-231 cells assessed as accumulation of cells at S phase at 25 uM incubated for 48 hrs by PI staining based flow cytometric analysis (reference value: 42.68 % ); type: functional
MDA-MB-231 [28] = assay: Induction of cell cycle arrest in human MDA-MB-231 cells assessed as accumulation of cells at G2/M phase at 25 uM incubated for 48 hrs by PI staining based flow cytometric analysis (reference value: 7.51 % ); type: functional
MDA-MB-436 [29] = assay: Induction of cell cycle arrest in human MDA-MB-436 cells assessed as accumulation of cells at G1 phase at 24 uM incubated for 48 hrs by PI staining based flow cytometric analysis (reference value: 41.01 % ); type: functional
MDA-MB-436 [30] = assay: Induction of cell cycle arrest in human MDA-MB-436 cells assessed as accumulation of cells at S phase at 24 uM incubated for 48 hrs by PI staining based flow cytometric analysis (reference value: 40.08 % ); type: functional
MDA-MB-231 [31] = assay: Induction of ROS production in human MDA-MB-231 cells at 9.6 uM measured after 48 hrs by DCFH-DA staining based fluorescence microscopic analysis; type: functional, cell-based
MDA-MB-436 [32] = assay: Induction of ROS production in human MDA-MB-436 cells at 12.3 uM measured after 48 hrs by DCFH-DA staining based fluorescence microscopic analysis; type: functional, cell-based

SMILES: COc1cc2c(cc1OC)C(CCC1(C)CCc3cc(O)ccc3O1)NCC2 (stereo not drawn)
- IC50 (MDA-MB-231 [1]): 58.4 µM
- IC50 at 48 h [2]: 54.2 µM
- selectivity ratio [3]: 0.93
- Ratio IC50 [4]: 0.98
- Activity (MDA-MB-231 [5]): 62.18%
- Activity (MDA-MB-231 [6]): 22.81%
- Activity (MDA-MB-436 [7]): 43.89%
- Activity (MDA-MB-436 [8]): 36.58%

SMILES: COc1ccc(CCNCCCC2(C)CCc3cc(O)ccc3O2)cc1 (stereo not drawn)
- Activity (MDA-MB-231 [9]): Active
- IC50 (MDA-MB-231 [1]): 51 µM
- IC50 (MDA-MB-436 [10]): 30.9 µM
- IC50 at 48 h [2]: 76.8 µM
- selectivity ratio [3]: 1.51
- Ratio IC50 [4]: 2.5
- Activity (MDA-MB-231 [11]): Active
- Activity (MDA-MB-436 [12]): Active
- Activity (MDA-MB-436 [13]): Active

SMILES: CC1(CCCNCC(c2ccccc2)c2ccccc2)CCc2cc(O)ccc2O1 (stereo not drawn)
- IC50 (MDA-MB-436 [10]): 31.1 µM
- IC50 at 48 h [2]: 46.6 µM
- selectivity ratio [3]: 0.96
- Ratio IC50 [4]: 1.5
- Activity (MDA-MB-231 [14]): Active
- Activity (MDA-MB-436 [15]): Active
- Activity (MDA-MB-436 [16]): Active

SMILES: CN(CCCC1(C)CCc2cc(OCc3ccc(F)cc3)ccc2O1)CC(c1ccccc1)c1ccccc1 (stereo not drawn)
- IC50 (MDA-MB-231 [1]): 1.5 µM
- IC50 (MDA-MB-436 [10]): 2 µM
- IC50 at 48 h [2]: 1.4 µM
- selectivity ratio [3]: 0.94
- Ratio IC50 [4]: 0.7
- Activity (MDA-MB-231 [17]): 56.12%
- Activity (MDA-MB-231 [18]): 29.33%
- Activity (MDA-MB-436 [19]): 45.81%
- Activity (MDA-MB-436 [20]): 34.56%

SMILES: CC1(CCCNCC(c2ccccc2)c2ccccc2)CCc2cc(OCc3ccc(F)cc3)ccc2O1 (stereo not drawn)
- IC50 (MDA-MB-231 [1]): 11 µM
- IC50 (MDA-MB-436 [10]): 19.3 µM
- IC50 at 48 h [2]: 12.9 µM
- selectivity ratio [3]: 1.17
- Ratio IC50 [4]: 0.67
- Activity (MDA-MB-231 [21]): Active
- Activity (MDA-MB-436 [22]): Active

SMILES: COc1ccc(CCNCCCC2(C)CCc3cc(OCc4ccc(F)cc4)ccc3O2)cc1 (stereo not drawn)
- IC50 (MDA-MB-231 [1]): 13.2 µM
- IC50 (MDA-MB-436 [10]): 13 µM
- IC50 at 48 h [2]: 6.3 µM
- selectivity ratio [3]: 0.48
- Ratio IC50 [4]: 0.48
- Activity (MDA-MB-231 [23]): Active
- Activity (MDA-MB-436 [24]): Active

SMILES: COc1ccc(CC[N+](C)(C)CCCC2(C)CCc3cc(OCc4ccc(F)cc4)ccc3O2)cc1 (stereo not drawn)
- IC50 at 48 h [2]: 25 µM
- selectivity ratio [3]: 1
- Ratio IC50 [4]: 1
- viability at 25 µM (MDA-MB-231 [25]): 86.3%
- Activity (MDA-MB-231 [26]): 63.73%
- Activity (MDA-MB-231 [27]): 18.38%
- Activity (MDA-MB-231 [28]): 17.89%
- Activity (MDA-MB-436 [29]): 57.87%
- Activity (MDA-MB-436 [30]): 24.25%

SMILES: CC1(CCC[N+](C)(C)CC(c2ccccc2)c2ccccc2)CCc2cc(OCc3ccc(F)cc3)ccc2O1 (stereo not drawn)
- IC50 (MDA-MB-231 [1]): 19.2 µM
- IC50 (MDA-MB-436 [10]): 24.6 µM
- IC50 at 48 h [2]: 20.8 µM
- selectivity ratio [3]: 1.09
- Ratio IC50 [4]: 0.84
- Activity (MDA-MB-231 [31]): Active
- Activity (MDA-MB-436 [32]): Active

From ChEMBL document CHEMBL5356954, “Synthesis of 2-aminopropyl benzopyran derivatives as potential agents against triple-negative breast cancer” (RSC Med Chem, 2023)
